# Reference: ChEMBL document CHEMBL1132980, “1,2,4-Triazolo[4,3-a]quinoxalin-1-one: a versatile tool for the synthesis of potent and selective adenosine receptor antagonists” (J Med Chem, 2000)
# Key:
# [1] = molecular target: T1, Adenosine receptor A1 (Bos taurus, UniProt P28190); assay: Binding affinity towards adenosine A1 receptor of bovine brain membrane in presence of [3H]CHA at a concentration of 20 uM
# T1 sequence (P28190 whole entry): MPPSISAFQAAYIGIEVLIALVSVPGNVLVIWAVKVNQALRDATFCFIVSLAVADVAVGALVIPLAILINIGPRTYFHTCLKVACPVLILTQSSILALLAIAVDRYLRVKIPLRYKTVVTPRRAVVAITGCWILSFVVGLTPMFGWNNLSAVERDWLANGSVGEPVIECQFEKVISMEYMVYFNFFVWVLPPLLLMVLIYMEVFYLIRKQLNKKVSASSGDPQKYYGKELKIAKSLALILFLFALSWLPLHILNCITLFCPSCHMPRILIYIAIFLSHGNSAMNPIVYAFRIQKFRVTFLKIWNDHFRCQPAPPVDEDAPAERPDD
# Procedure, shortened: (§1)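 Compounds dissolved in DMSO (2% in buffer), with blank runs for solvent effect. Membrane protein measured after solubilization in 0.75 N NaOH against a BSA standard.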
# [2] = molecular target: T2, Adenosine receptor A3 (Homo sapiens, UniProt P0DMS8); assay: Binding affinity towards human adenosine A3 receptor expressed in HEK293 cells in presence of [125I]-AB-MECA at a concentration of 1 uM; format: cell-based
# T2 sequence (P0DMS8 whole entry): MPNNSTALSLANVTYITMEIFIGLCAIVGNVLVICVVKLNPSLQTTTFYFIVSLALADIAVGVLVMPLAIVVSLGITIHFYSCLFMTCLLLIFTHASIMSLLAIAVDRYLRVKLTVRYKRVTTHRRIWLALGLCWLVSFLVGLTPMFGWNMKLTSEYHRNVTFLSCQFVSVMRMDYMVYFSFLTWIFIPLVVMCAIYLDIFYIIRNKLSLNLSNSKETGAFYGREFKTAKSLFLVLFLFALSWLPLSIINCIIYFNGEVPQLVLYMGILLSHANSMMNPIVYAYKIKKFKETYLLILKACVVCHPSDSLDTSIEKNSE
# [3] = molecular target: Adenosine receptor A2a (Bos taurus); assay: Binding affinity towards Adenosine A2A receptor of bovine striatal membrane using [3H]-CGS- at 20 uM
# [4] = molecular target: T2, Adenosine receptor A3; assay: Binding affinity towards human adenosine A3 receptor expressed in HEK293 cells using [125I]AB-MECA at 1 uM; format: cell-based
# [5] = molecular target: T1, Adenosine receptor A1; assay: Binding affinity towards adenosine A1 receptor of bovine brain membrane using [3H]-CHA at 20 uM
# [6] = test system: Adenosine receptor A2a (Bos taurus); assay: Binding affinity towards adenosine A2A receptor of bovine striatal membrane in presence of [3H]-CGS- at a concentration of 20 uM
# [7] = molecular target: T3, Adenosine receptor A1 (Bos taurus) (UniProt P28190); assay: Binding affinity towards Adenosine A1 receptor of bovine brain membrane using [3H]-CHA at 20 uM; procedure, shortened: as §1
# T3 sequence (whole entry): T1 sequence (P28190 whole entry)
# [8] = molecular target: T4, Adenosine receptor A3 (Homo sapiens) (UniProt P0DMS8); assay: Binding affinity towards human Adenosine A3 receptor expressed in HEK293 cells using [125I]AB-MECA at 1 uM; format: cell-based
# T4 sequence (whole entry): T2 sequence (P0DMS8 whole entry)
# [9] = test system: Adenosine receptor A2a (Bos taurus); assay: Binding affinity towards adenosine A2A receptor of bovine striatal membrane in presence of [3H]-CGS-
Ki [1] [nM],Ki [2] [nM],inhibition [6] [%],Compound,also measured
312,45.3,–,COc1ccc(-n2nc3c(N)nc4ccccc4n3c2=O)cc1,–
4.9,44.2,–,O=c1n(-c2cccc(F)c2)nc2c(NC3CCCCC3)nc3ccccc3n12,Ki [3]: 66 nM
1.43,506,–,O=c1n(-c2ccccc2)nc2c(NC3CCCCC3)nc3ccccc3n12,–
–,–,–,Cn1c(=O)c2[nH]c(C3CCCC3)nc2n(C)c1=O [8-CYCLOPENTYLTHEOPHYLLINE],Ki [4]: 1300 nM; Ki [5]: 0.5 nM
309,36.6,53,Cn1c(=O)c2nn(-c3ccccc3)c(=O)n2c2ccccc21,–
4.3,2,–,CC(=O)Nc1nc2ccccc2n2c(=O)n(-c3ccccc3)nc12,–
436,91,5,Cc1cccc(-n2nc3c(=O)[nH]c4ccccc4n3c2=O)c1,–
–,27.5,–,Cc1cccc(-n2nc3c(NC4CCCC4)nc4ccccc4n3c2=O)c1,–
–,137,8,Cn1c(=O)c2nn(-c3ccc(Cl)cc3)c(=O)n2c2ccccc21,inhibition [7]: 29%
55,1700,59,O=c1n(-c2ccccc2)nc2c(NCc3ccccc3)nc3ccccc3n12,–
89.6,1.47,53,O=C(Nc1nc2ccccc2n2c(=O)n(-c3ccccc3)nc12)c1ccccc1,–
–,48.3,–,Cc1ccc(-n2nc3c(N)nc4ccccc4n3c2=O)cc1,–
934,16,–,COc1ccc(-n2nc3c(=O)[nH]c4ccccc4n3c2=O)cc1,–
17.9,40.9,61,O=c1n(-c2ccccc2)nc2c(NCCCc3ccccc3)nc3ccccc3n12,–
155,25,0,Cc1ccc(-n2nc3c(=O)[nH]c4ccccc4n3c2=O)cc1,–
–,–,–,Nc1nc2ccccc2n2c(=O)n(-c3ccccc3)nc12,inhibition [8]: 36%
–,–,–,O=c1n(-c2ccccc2)nc2c(NCC(c3ccccc3)c3ccccc3)nc3ccccc3n12,Ki [4]: 1020 nM; Ki [5]: 54 nM
1.1,173,–,O=c1n(-c2cccc(F)c2)nc2c(NC3CCCC3)nc3ccccc3n12,Ki [9]: 148 nM
80.1,56.1,0,O=c1n(-c2ccc(Cl)cc2)nc2c(NC3CCCCC3)nc3ccccc3n12,–

Ki [1] [nM],Ki [2] [nM],inhibition [6] [%],Compound,also measured
406,1250,44,CCCn1c(=O)c2nn(-c3ccccc3)c(=O)n2c2ccccc21,–
0.42,55.4,–,O=c1n(-c2ccccc2)nc2c(NC3CCCC3)nc3ccccc3n12,–
–,197,–,Cc1ccc(N2CN3C(=N2)C(=O)Nc2ccccc23)cc1,inhibition [7]: 48%
4.8,201,59,O=c1n(-c2ccccc2)nc2c(NCCc3ccccc3)nc3ccccc3n12,–
–,276,–,O=C(Nc1ccccc1)Nc1nc2ccccc2n2c(=O)n(-c3ccccc3)nc12,–
20,28.5,–,Cc1cccc(-n2nc3c(N)nc4ccccc4n3c2=O)c1,–
515,80,64,O=c1[nH]c2ccccc2n2c(=O)n(-c3ccccc3)nc12,–
–,504,0,Cc1ccc(-n2nc3c(=O)n(C)c4ccccc4n3c2=O)cc1,inhibition [7]: 22%
4.2,548,41,Cc1cccc(-n2nc3c(NC4CCCCC4)nc4ccccc4n3c2=O)c1,–
426,329,37,Nc1nc2ccccc2n2c(=O)n(-c3ccc(Cl)cc3)nc12,–
6.3,3.75,62,O=C(Cc1ccccc1)Nc1nc2ccccc2n2c(=O)n(-c3ccccc3)nc12,–
9.3,15.8,–,CCC(=O)Nc1nc2ccccc2n2c(=O)n(-c3ccccc3)nc12,–
200,63,20,O=c1[nH]c2ccccc2n2c(=O)n(-c3cccc(F)c3)nc12,–
–,–,–,Nc1cccc2c1nc(N)c1nn(-c3ccccc3)c(=O)n12,inhibition [8]: 54%
1020,114,–,O=c1[nH]c2ccccc2n2c(=O)n(-c3ccc(Cl)cc3)nc12,–
–,479,–,C#CCn1c(=O)c2nn(-c3ccccc3)c(=O)n2c2ccccc21,–
28.5,157,–,Nc1nc2ccccc2n2c(=O)n(-c3cccc(F)c3)nc12,–
2600,960,–,COc1ccc(NC(=O)Nc2nc3ccccc3n3c(=O)n(-c4ccccc4)nc23)cc1,–

Compound,Ki [1] [nM],Ki [2] [nM],inhibition [6] [%],also measured
Nc1nc2c(NCc3ccccc3)cccc2n2c(=O)n(-c3ccccc3)nc12,730,–,–,inhibition [8]: 30%; Ki [3]: 6.5 nM
